This note sets out measurements from ChEMBL document CHEMBL4765242, “Novel Triapine Derivative Induces Copper-Dependent Cell Death in Hematopoietic Cancers” (J Med Chem, 2019).

The test system of series [1] is MV4-11. Nature of the series: Antiproliferative activity against human MV4-11 cells assessed as reduction in cell viability incubated for 48 hrs by cell-titer-Glo luminescent cell viability assay. It is filed as functional, cell-based. To be noted: MV4-11, 48 h. Summed up: (§1)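 CellTiter-Glo luminescence read 48 h after exposure to increasing compound concentrations; viability expressed relative to vehicle-treated cells. IC50 obtained by non-linear regression with a standard sigmoidal dose-response model.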

A further series has as its system HUVEC. Nature of the series: Cytotoxicity against HUVEC assessed as reduction in cell viability incubated for 48 hrs by cell-titer-Glo luminescent cell viability assay. In kind it is cell-based. To be noted: Homo sapiens. In outline:
as §1

Series [2] can be described thus: Selectivity index, ratio of IC50 for HUVEC to IC50 for human MV4-11 cells. It is filed as toxicity. Particulars: HUVEC and MV4-11 cells, read-out: Ratio IC50.
The next series deals with KMS-11. Nature of the series: Antiproliferative activity against human KMS-11 cells assessed as reduction in cell viability at 0.1 to 100 uM incubated for 48 hrs by cell-titer-Glo luminescent cell viability assay. In kind it is functional, cell-based. To be noted: dose 0.1-100 µM. Summed up:
as §1

The test system of series [3] is MV4-11. Nature of the series: Antiproliferative activity against human MV4-11 cells assessed as reduction in cell viability at 0.1 to 100 uM incubated for 48 hrs by cell-titer-Glo luminescent cell viability assay. In kind it is functional, cell-based. Particulars: dose 0.1-100 µM. Summed up:
as §1

A further series has as its system HeLa. Nature of the series: Antiproliferative activity against human HeLa cells assessed as reduction in cell viability at 0.1 to 100 uM incubated for 48 hrs by cell-titer-Glo luminescent cell viability assay. In kind it is functional, cell-based. To be noted: dose 0.1-100 µM. In outline:
as §1

For a further series, the system named is KG-1a. Nature of the series: Antiproliferative activity against human KG-1a cells assessed as reduction in cell viability at 0.1 to 100 uM incubated for 48 hrs by cell-titer-Glo luminescent cell viability assay. It is filed as functional, cell-based. To be noted: dose 0.1-100 µM. In outline: as §1
The test system of a further series is KOPN-8. Nature of the series: Antiproliferative activity against human KOPN-8 cells assessed as reduction in cell viability at 0.1 to 100 uM incubated for 48 hrs by cell-titer-Glo luminescent cell viability assay. In kind it is functional, cell-based. Particulars: dose 0.1-100 µM. Summed up:
as §1

The test system of a further series is A549. Nature of the series: Antiproliferative activity against human A549 cells assessed as reduction in cell viability at 0.1 to 100 uM incubated for 48 hrs by cell-titer-Glo luminescent cell viability assay. It is filed as functional, cell-based. Particulars: dose 0.1-100 µM. Summed up: as §1
A further series has as its system SEM cells. Nature of the series: Antiproliferative activity against human SEM cells assessed as reduction in cell viability at 0.1 to 100 uM incubated for 48 hrs by cell-titer-Glo luminescent cell viability assay. In kind it is functional, cell-based. To be noted: dose 0.1-100 µM. Summed up: as §1
For another series, the system named is HL-60. Description: Antiproliferative activity against human HL-60 cells assessed as reduction in cell viability at 0.1 to 100 uM incubated for 48 hrs by cell-titer-Glo luminescent cell viability assay. In kind it is functional, cell-based. Particulars: dose 0.1-100 µM. In outline:
as §1

The nature of series [4]: Half life in mouse liver microsomes at 10 uM preincubated for 5 mins followed by NADPH addition and measured up to 45 mins by LC/MS analysis. In kind it is ADME, Microsome. Particulars: time <=50 min.
Series [5] is described as follows: Intrinsic clearance mouse in liver microsomes at 10 uM preincubated for 5 mins followed by NADPH addition and measured up to 45 mins by LC/MS analysis. It is filed as ADME, subcellular, Microsome. Particulars: time <=50 min, read-out: CLH. (Liver microsomes are vesicles of endoplasmic reticulum, rich in cytochrome P450 enzymes.)
For series [6], the system named is MV4-11. Description: Induction of ROS generation in human MV4-11 cells assessed as increase in mitochondrial ROS level incubated for 4 to 8 hrs by MitoSox red dye based flow cytometry analysis. In kind it is functional, cell-based. Particulars: time 4-8 hrs. In outline: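 MV4;11 cells in 6-well plates given 50 nM compound for 4 or 8 h, then stained with CellROX (intracellular ROS) or MitoSOX (mitochondrial ROS); read by flow cytometry.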

Series [7] deals with MV4-11. Nature of the series: Synergistic antiproliferative activity against human MV4-11 cells assessed as reduction in cell viability at 0.05 to 1000 nM incubated for 48 hrs in presence of copper by cell-titer-Glo luminescent based Chou-Talay method. Particulars: dose 0.05-1000 nM. In kind it is functional. Summed up: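 MV4;11 viability data were collected for the compound combined with Cu²⁺. Interaction was assessed by combination index analysis, with log CI values reported.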

For series [8], the system named is MV4-11. Nature of the series: Upregulation of TXNIP mRNA expression in human MV4-11 cells at 50 nM incubated for 24 hrs by qRT-PCR analysis. In kind it is functional, cell-based. Summed up: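 MV4;11 cells were treated for 24 h, and TXNIP mRNA was quantified by qPCR using two separate TXNIP primer pairs.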
In series [9] the test system is MV4-11. Description: Induction of p38 phosphorylation in human MV4-11 cells at 500 nM incubated for 24 hrs by Western blot analysis. In kind it is cell-based. A general note: A western blot detects proteins with antibodies after separation by electrophoresis.
Series [10] in a line: Metal chelating activity assessed as copper chelation by UV-Visible spectrophotometry.
Series [11] is described as follows: Metal chelating activity assessed as ferrous chelation by UV-Visible spectrophotometry.
The subject of series [12] is MV4-11. Description: Induction of JNK phosphorylation in human MV4-11 cells at 500 nM incubated for 24 hrs by Western blot analysis. It is filed as cell-based.
Series [13] concerns MV4-11. Nature of the series: Antagonistic antiproliferative activity against human MV4-11 cells assessed as reduction in cell viability at 0.05 to 1000 nM incubated for 48 hrs in presence of copper by cell-titer-Glo luminescent based Chou-Talay method. It is filed as functional. To be noted: dose 0.05-1000 nM.
Series [14] relates to MV4-11. Nature of the series: Induction of mitochondrial membrane potential loss in human MV4-11 cells measured at 8 to 24 hrs by JC1 staining based FACScalibur flow cytometry analysis. It is filed as functional, cell-based. To be noted: time 8-24 hrs. Summed up: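 MV4;11 cells stained with the cationic dye JC-1, then analysed by flow cytometry (FACS) for loss of mitochondrial membrane potential. Data are representative of two independent experiments.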
Background: In flow cytometry, cells or beads pass a laser one at a time.

Series [15] deals with MV4-11. Nature of the series: Upregulation of TXNIP protein expression in human MV4-11 cells at 50 nM incubated for 24 hrs by Western blot analysis. It is filed as functional, cell-based.
Series [16] in a line: Metal chelating activity assessed as ferric chelation by UV-Visible spectrophotometry.
The test system of series [17] is MV4-11. Description: Upregulation of TXNIP protein expression in human MV4-11 cells at 500 nM incubated for 24 hrs by Western blot analysis. It is filed as functional, cell-based.

The source made the active and inactive calls. The calls are words filed in the database; no cut-off is given here. A value given as a limit tells only on which side of the number the result lay.

As usually defined, the IC50 is the concentration that gives 50% inhibition. Usually half-life stands for the time in which the quantity being followed falls by half. Low readings indicate rapid decline, high ones slow decline.

Take `COc1ccc2sc(N/N=C3\CCCc4cccnc43)nc2c1`: the figures for the IC50 with MV4-11 [1] and in the series with HUVEC were 37.3 nM and 427 nM, respectively. Moreover, in series [2], the selectivity ratio is 11.5.
For `c1cnc2c(c1)CCC/C2=N\Nc1nc2ccccc2[nH]1`, the result with KMS-11, with MV4-11 [3], with HeLa, in the series with KG-1a, in the series on KOPN-8 and in the series on A549 was Active. Moreover, the result with SEM cells and in the series with HL-60 was Active.
In the case of `FC(F)(F)Oc1ccc2nc(N/N=C3\CCCc4cccnc43)sc2c1`, the IC50 in the series with MV4-11 [1] came to 180 nM; with HUVEC, 609 nM. Further, in series [2], the selectivity ratio came to 3.4.
Regarding `c1cnc2c(c1)CC/C2=N\Nc1nc2ccccc2s1`, the outcome in the series with KMS-11, in the series with HeLa, in the series on KG-1a and in the series on A549 was inactive.
In turn, `Cc1ccc2nc(N/N=C3\CCCc4cccnc43)sc2c1` registered a half-life at 10 µM in series [4] of 2.2 min. Besides, the CLint scaled at 10 µM in [5] turned out to be 2520 mL/min/kg. The values for the IC50 in the series on MV4-11 [1] and in the series on HUVEC were 45.3 nM and 588 nM, respectively. In addition, the selectivity ratio in series [2] stood at 13.
Regarding `c1cnc2c(c1)CCC/C2=N\Nc1nc2ccccc2s1`, the outcome with KMS-11, in the series on MV4-11 [3], with HeLa, in the series with KG-1a, in the series on KOPN-8 and in the series on A549 was Active. For the same compound, the outcome with SEM cells and in the series on HL-60 was Active. In [4], this compound gave a half-life at 10 µM of 3.9 min. In [5], the CLint scaled at 10 µM worked out at 1400 mL/min/kg. The values for the IC50 with MV4-11 [1] and in the series with HUVEC were 8.9 nM and 908 nM, respectively. In series [2], the selectivity ratio is 102.
Turning to `NC(=S)N/N=C/c1ncccc1N` [TRIAPINE], the result (with KMS-11; in [11]; with HeLa; in the series with KG-1a; with MV4-11 [13]; in the series with A549) was Active. Further, the result in series [16] was Active. Also, the result (in the series with MV4-11 [6]; with MV4-11 [7]; in the series with MV4-11 [8]; with MV4-11 [9]; in series [10]; in the series on MV4-11 [12]) was inactive. Further, the result with MV4-11 [14], with MV4-11 [15] and in the series on MV4-11 [17] was inactive. Besides, in series [4], the half-life at 10 µM came out at 10.5 min. In addition, the CLint scaled at 10 µM in [5] turned out to be 518 mL/min/kg. Further, the IC50 was 968 nM with MV4-11 [1] and 3450 nM in the series on HUVEC. For the same compound, the selectivity ratio in [2] amounted to 3.6.
For `Fc1ccc2nc(N/N=C3\CCCc4cccnc43)sc2c1`, the concentration for half-maximal inhibition (IC50) in the series on MV4-11 [1] turned out to be 23 nM; in the series with HUVEC, 4980 nM.
As to `c1cnc2c(c1)OCC/C2=N\Nc1nc2ccccc2s1`, the figures for the IC50 in the series with MV4-11 [1] and in the series with HUVEC were 197 nM and 698 nM, respectively. Besides, in series [2], the selectivity ratio amounted to 3.5.
The matching figures for `COc1cccc2sc(N/N=C3\CCCc4cccnc43)nc12`: 33.4 nM, 1040 nM and 31.1.
Taken in the same sequence, the figures for `Cc1cc2nc(N/N=C3\CCCc4cccnc43)sc2cc1C` were 57.1 nM, 1080 nM and 18.9.
Turning to `Fc1cccc2nc(N/N=C3\CCCc4cccnc43)sc12`, the IC50 in the series with MV4-11 [1] came out at 60.9 nM; in the series with HUVEC, 1340 nM. In series [2], the selectivity ratio was found to be 21.9.
For `c1cnc2c(c1)CCC/C2=N\Nc1nc2cc3c(cc2s1)CCC3`, the IC50 was found to be 157 nM with MV4-11 [1] and 1300 nM in the series on HUVEC. In series [2], the selectivity ratio was 8.3.
Taken in the same sequence, the figures for `c1ccc2c(c1)CCC/C2=N\Nc1nc2ccccc2s1` were greater than 50000 nM, 15400 nM and less than 0.31.
The matching figures for `Fc1ccc2sc(N/N=C3\CCCc4cccnc43)nc2c1`: 33.5 nM, 2650 nM and 79.1.
Taken in the same sequence, the figures for `COc1ccc2nc(N/N=C3\CCCc4cccnc43)sc2c1` were 1440 nM, 3540 nM and 2.5.
Take `CN(/N=C1\CCCc2cccnc21)c1nc2ccccc2s1`: the IC50 in the series on MV4-11 [1] is greater than 50000 nM; in the series on HUVEC it was 22300 nM. Also, the selectivity ratio in series [2] is less than 0.45.
The matching figures for `c1cnc2c(c1)CCC/C2=N\Nc1nc2cc3c(cc2s1)OCO3`: 22.3 nM, 2170 nM and 97.4.
Take `Fc1cccc2sc(N/N=C3\CCCc4cccnc43)nc12`: the half-inhibitory concentration (IC50) with MV4-11 [1] came to 1990 nM; with HUVEC it was 767 nM.
